# Source: PubChem
# Rows were chosen to be rich in hits. Some 2.5% of all compounds tested hit in one or more screens of this group.
# NadD inh = inhibitors of Staphylococcus aureus NadD; purified NadD enzyme, colorimetric absorbance read-out; inhibition, % at 20 µM; 0.78% of 360,000 active; AID 602399; in the data active = inhibition above about 26%
# B2AR ag = agonists of human beta-2 adrenergic receptor inducing internalization; P07550; Am2.2-beta2AR cells, FAP receptor internalization, flow cytometry; response, % (test concentration not listed); 0.43% of 340,000 active;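 active = response above a set limit, near 3 SD of response in nonfluorescent compounds, cut at about 42% in these data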
# SENP1 inh = inhibitors of human SENP1 SUMO protease catalytic domain. Q9P0U3. recombinant SENP1 catalytic domain, CyPet-SUMO1-YPet FRET cleavage. inhibition, % at 10 µM. 0.21% of 360,000 active. AID 624204;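 active = inhibition at least 30% at 10 µM, raw YFP signal under a set limit, fluorescence ratio 0.5 to 1.5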
#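 Assay system: hSENP1 catalytic domain, recombinant. Amount: SENP1 enzyme, 20 pM final. Schedule: 50 min reaction, RT, dark. Technique: FRET, CFP and YFP emission. Control set: no-enzyme wells low, DMSO-plus-enzyme wells high control.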
# GRK2 aptamer HTS = human GRK2 inhibition via aptamer displacement; inhibition of aptamer binding, % at 10 µM; bead flow cytometry, FAM-aptamer displacement from GRK2; AID 488847; 0.59% of 330,000 active;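 active = inhibition of aptamer binding above 40%, roughly 3 SD of noise, on plates passing a quality check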;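 note: median bead fluorescence of bound FAM aptamer so fluorescent compounds give negative values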
# Target sequence (P25098 whole entry, looked up): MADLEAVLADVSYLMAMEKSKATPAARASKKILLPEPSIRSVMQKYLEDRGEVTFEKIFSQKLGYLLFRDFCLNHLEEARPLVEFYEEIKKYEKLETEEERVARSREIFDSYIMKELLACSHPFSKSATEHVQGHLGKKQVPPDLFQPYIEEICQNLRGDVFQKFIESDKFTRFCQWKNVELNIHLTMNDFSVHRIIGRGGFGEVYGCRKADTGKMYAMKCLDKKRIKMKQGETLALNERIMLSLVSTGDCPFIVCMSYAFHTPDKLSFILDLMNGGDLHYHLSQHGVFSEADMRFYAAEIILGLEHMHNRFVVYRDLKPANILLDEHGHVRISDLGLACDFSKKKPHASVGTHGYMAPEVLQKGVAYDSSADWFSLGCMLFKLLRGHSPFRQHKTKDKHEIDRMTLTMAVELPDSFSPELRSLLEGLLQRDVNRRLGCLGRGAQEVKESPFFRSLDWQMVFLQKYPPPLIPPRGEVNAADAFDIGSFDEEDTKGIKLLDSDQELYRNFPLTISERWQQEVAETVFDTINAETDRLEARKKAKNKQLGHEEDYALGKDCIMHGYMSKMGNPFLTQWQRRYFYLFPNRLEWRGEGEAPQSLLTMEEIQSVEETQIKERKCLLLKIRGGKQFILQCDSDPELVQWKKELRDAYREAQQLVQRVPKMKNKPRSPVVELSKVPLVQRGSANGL
# ABHD5 PLIN5 PPI = blocks binding of human ABHD5 to perilipin-5; 0.78% of 360,000 active; AID 602281; Split G. princeps luciferase complementation, luminescence, 4 h; inhibition, % at 4 µM;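 active = inhibition above the mean inhibition across every tested compound plus 3 SD, cut at about 22% in these data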
# ABHD5 PLIN5 conf = confirmation of human ABHD5-PLIN5 interaction inhibitors; biochemical ABHD5-PLIN5 interaction, luminescence; shares compounds with ABHD5 PLIN5 PPI; AID 651612; inhibition, % at 4 µM; 67% of 2,200 active; in the data active = inhibition above about 23%
# HNF4 split-luc = HNF4 split-luciferase signal hit, counter-screen; shares compounds with ABHD5 PLIN5 PPI; HNF4 dimerization, luminescence, biochemical; inhibition, % at 4 µM; 77% of 2,200 active;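 active = mean inhibition across replicate wells exceeding the computed hit threshold, cut at about 13% in these data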;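 note: light from luciferase halves that rejoin when HNF4 fusion proteins dimerize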
# Numbers stand for hits; . = inactive; / = no result given.
SMILES,NadD inh,B2AR ag,SENP1 inh,GRK2 aptamer HTS,ABHD5 PLIN5 PPI,ABHD5 PLIN5 conf,HNF4 split-luc
CC/C(=N\Nc1ccccc1)c1c(O)n(-c2ccccc2)c(=O)[nH]c1=O,.,.,.,.,25.2,.,19.4
C[C@@H]1C[C@H]2OC(=O)C3(CO3)[C@H]2[C@H](O)[C@]2(C)C(=O)C3OC3[C@@H]12 (some centres undefined),/,/,/,.,/,/,/
O=C1NC(=O)N(c2ccccc2)C(=O)/C1=C\c1ccccc1[N+](=O)[O-],.,.,.,.,24.1,78.2,80.0
CCN(CC)c1ccc(/C=C2/C(=O)NC(=O)N(Cc3ccco3)C2=O)cc1,.,.,.,.,.,/,/
O=C1NC(=O)N(c2ccc(Cl)cc2)C(=O)/C1=C/c1coc2ccc(O)cc2c1=O,.,.,.,.,25.1,86.6,80.6
FC(F)=C(F)CCSc1ncn[nH]1,.,.,.,.,.,/,/
Cn1c(O)c(C(c2ccncc2)c2c(O)n(C)c(=S)n(C)c2=O)c(=O)n(C)c1=S,.,.,.,.,.,/,/
Cc1cc(C)cc(N2C(=O)NC(=O)/C(=C\c3cccn3-c3ccccc3)C2=O)c1,.,.,.,.,25.3,58.0,69.5
Cc1ccnc(NC(=O)CCCc2ccc(N(CCCl)CCCl)cc2)n1,.,.,.,/,.,/,/
COC(=O)C1=C(c2cccc(C#N)c2)C[C@@H]2CC[C@H]1N2C(=O)NC1CC1,.,.,.,.,.,/,/
COc1ccccc1C=C1C(=O)NC(=S)NC1=O,.,.,.,/,.,/,/
O=C(CCNC(=O)N1C[C@H]2C[C@@H](C1)c1cccc(=O)n1C2)Nc1cccc(Cl)c1,.,.,.,.,.,/,/
CN1C(=O)C(=Cc2ccc(OCC(=O)Nc3ccccc3)cc2)C(=O)N(C)C1=O,.,.,.,.,50.1,.,27.5
O=c1[nH]c(O)c(/C=C2\C=Nc3ccc(OCc4ccccc4)cc32)c(=O)[nH]1,.,.,.,.,.,/,/
C=C1C(=O)O[C@@H]2C[C@@H](C)[C@@H]3C=CC(=O)[C@@]3(C)[C@@H](O)[C@H]12,.,.,.,.,81.8,90.8,90.1
COc1ccc(CC2C(=O)NC(=O)NC2=O)c(OC)c1,.,.,.,.,.,/,/
O=C1NC(=O)N(c2ccccc2)C(=O)/C1=C/c1coc2ccc(O)cc2c1=O,.,.,.,.,36.8,90.4,87.5
CCCNC(=O)N1[C@H]2CC[C@@H]1C(C(=O)OC)=C(c1ccc3ccccc3c1)C2,.,.,.,.,.,/,/
O=C(Cn1c(NCCCl)nc2ccccc21)c1ccc(Br)cc1,.,.,.,.,.,/,/
CCN(CC)S(=O)(=O)c1ccc(NN=C(C#N)C#N)cc1,.,.,.,.,25.8,44.3,34.8
Cn1c(O)c(/C=N/N2CCOCC2)c(=O)n(C)c1=S,.,.,.,.,.,/,/
C[CH2][Hg][S]c1ccccc1C(=O)O,.,.,.,.,28.4,49.4,83.2
CCOC(=O)C1C(OC(=O)c2ccccc2)CC2CCC1N2C (centres undefined),.,.,.,/,25.7,34.8,.
O=C(Nc1ccccc1)Oc1ccccc1,.,.,.,.,.,/,/
O=C1NC(=S)NC(=O)C1=Cc1cccn1-c1ccc(O)cc1,.,71.4,.,/,24.1,90.7,94.7
O=C(O)COc1cc(Cl)c(Cl)cc1Cl,.,/,.,/,.,/,/
Cc1cccc(-n2c(O)c(C=Nc3ccc(Br)cn3)c(=O)[nH]c2=O)c1,.,.,.,.,24.2,.,28.1
Cc1cc(O)c(CN2CC=C(c3ccccc3)CC2)cc1C(C)C,.,.,.,.,.,/,/
Cc1ccccc1-n1c(O)c(C(c2ccncc2)c2c(O)n(-c3ccccc3C)c(=O)[nH]c2=O)c(=O)[nH]c1=O,.,.,.,.,26.5,55.4,65.5
c1ccc2c3c(ccc2c1)OCC1CONC31 (centres undefined),/,/,/,.,/,/,/
